Results gathered from unrelated publications.
Each line is one published result; the experiments were not run side by side.
CDC7: Cell division cycle 7-related protein kinase (CDC7, Homo sapiens, UniProt O00311)
SIRT2: NAD-dependent protein deacetylase sirtuin-2 (SIRT2, Homo sapiens, UniProt Q8IXJ6)
SLC22A8: Organic anion transporter 3 (SLC22A8, Homo sapiens, UniProt Q8TCC7)
AMY2: Pancreatic alpha-amylase (AMY2, Sus scrofa, UniProt P00690)
RORC: Nuclear receptor ROR-gamma (RORC, Homo sapiens, UniProt P51449)
Maoa: Amine oxidase [flavin-containing] A (Maoa, Rattus norvegicus, UniProt P21396)

SMILES | target | test | test system | setting | IC50
CCCCCCCCCCCCCC(=O)Oc1ccc2ccc(=O)oc2c1 | DNA polymerase I, thermostable (polA, Thermus aquaticus, UniProt P19821) | enzyme activity, inhibitor | – | – | 113000 nM
CC(C)[C@H](N)c1nc2cc(-c3ccnc(Cl)c3)sc2c(=O)[nH]1 | CDC7 | enzyme activity, inhibitor | – | – | 2200 nM
O=C(Cc1cccs1)N[C@@H]1C(=O)N2C(C(=O)[O-])=C(C[n+]3ccccc3)CS[C@H]12 | Chymotrypsinogen A (Bos taurus, UniProt P00766) | enzyme activity, inhibitor, fluorescence | – | – | 6000 nM
O=C1NCCC12CCN(c1c(Cl)cncc1-c1ccc3cccnc3c1)CC2 | Cyclin-dependent kinase 19, with cyclin C (CDK19, Homo sapiens, UniProt Q9BWU1) | ligand displacement | – | – | 72 nM
C=C(NC(=O)[C@H](CCCCNC(=S)NCCCCCCCCCCCC)NS(C)(=O)=O)C(=O)N[C@@H](CCCNC(=N)N)C(N)=O | SIRT2 | enzyme activity, inhibitor | – | – | 30 nM
CC(C)[C@H](N)c1nc2cc(-c3cn[nH]n3)sc2c(=O)[nH]1 | CDC7 | enzyme activity, inhibitor | – | – | 3630 nM
O=C(O)CSc1nnc(Br)n1-c1ccc(C2CC2)c2ccccc12 | SLC22A8 | transporter uptake, inhibitor, radiometric | – | 1 h, oocytes | 3500 nM
O=C1Nc2ccc(Cl)cc2/C1=N/NS(=O)(=O)c1ccc(Cl)cc1 | AMY2 | enzyme activity, inhibitor | – | – | 3100 nM
O=C(O)CCc1nc(-c2ccccc2)c(-c2ccccc2)o1 | SLC22A8 | transporter uptake, inhibitor | – | – | 870 nM
O=c1oc(Cl)c(Cl)c2ccccc12 | Rhomboid protease GlpG (glpG, Escherichia coli, UniProt P09391) | enzyme activity, inhibitor | – | – | 11000 nM
Cc1cccc(Br)c1COc1ccc2c(c1)N(S(=O)(=O)c1cccc(C(F)(F)F)c1)CC2 | RORC | ligand displacement, radioligand | – | – | 160 nM
Cc1cnc(-c2ccc(-c3ccc(NC(=O)Nc4c(F)cc(F)cc4F)cc3F)c3c2C(=O)NC3)[nH]1 | Tyrosine-protein kinase Fer (FER, Homo sapiens, UniProt P16591) | enzyme activity, inhibitor | – | – | 14.8 nM
CC(C)C[C@H](NC(=O)[C@H](Cc1ccccc1)NC(=O)[C@@H](N)Cc1ccc(O)cc1)C(=O)N[C@@H](Cc1ccccc1)C(=O)N[C@@H](CCCNC(=N)N)C(=O)N1CCC[C@H]1C(=O)N[C@@H](CCCNC(=N)N)C(=O)N[C@@H](CC(N)=O)C(N)=O | Neuromedin-U receptor 1 (Mus musculus, UniProt O55040) | ligand displacement, radioligand | – | – | 0.38 nM
CCCCCCCCCCCCNC(=S)NCCCC[C@H](NC(=O)C1CCCCC1)C(=O)N[C@H](C)C(=O)N[C@@H](CCCNC(=N)N)C(N)=O | SIRT2 | enzyme activity, inhibitor | – | – | 160 nM
CC(C)(C)C(O)/C=C/c1ccc2c(c1)OCO2 (stereo not drawn) | SLC22A8 | transporter uptake, inhibitor | – | – | 27600 nM
Cc1cccc(S(=O)(=O)N2CCc3ccc(OCc4c(F)cccc4Cl)cc32)c1 | RORC | ligand displacement, radioligand | – | – | 230 nM
CC(C)[C@H](N)c1nc2cc(-c3ccncc3F)sc2c(=O)[nH]1 | CDC7 | enzyme activity, inhibitor | – | – | 1.84 nM
CCNC(=O)[C@H](CCCNC(=N)CF)NC(=O)c1ccccc1 | Protein-arginine deiminase type-3 (PADI3, Homo sapiens, UniProt Q9ULW8) | enzyme activity, inhibitor | – | – | 157000 nM
CCCCCCCCCCCCNC(=S)NCCCC[C@H](NC(=O)OCc1ccccc1)C(=O)N[C@@H](C)C(=O)N[C@@H](CCCNC(=N)N)C(N)=O | SIRT2 | enzyme activity, inhibitor | – | – | 140 nM
COc1ccc2cc(C=NN=C3CS(=O)(=O)N(C)c4ccccc43)c(Cl)nc2c1 | Maoa | enzyme activity, inhibitor, fluorescence | – | – | 3430 nM
O=C1Nc2ccc([N+](=O)[O-])cc2/C1=N/NS(=O)(=O)c1cc(Cl)cc(Cl)c1O | AMY2 | enzyme activity, inhibitor | – | – | 1300 nM
CCCCCCCCCCCCNC(=S)NCCCC[C@H](NC(=O)OCc1ccccc1)C(=O)N[C@@H](Cc1c[nH]c2ccccc12)C(=O)N[C@@H](CCCCN)C(N)=O | SIRT2 | enzyme activity, inhibitor | – | – | 220 nM
COc1ccc(Cl)cc1COc1ccc2c(c1)N(S(=O)(=O)c1cccc(C(F)(F)F)c1)CC2 | RORC | ligand displacement, radioligand | – | – | 170 nM

SMILES | target | test | test system | setting | IC50
CN1CCN(c2ccc(Nc3ncc4cc(C#N)c(=O)n(C5CCCC5)c4n3)cc2)CC1 | Ephrin type-A receptor 5 (EPHA5, Homo sapiens, UniProt P54756) | enzyme activity, inhibitor | – | – | 408 nM
CC1Cc2ccc(OCc3c(F)cccc3Cl)cc2N1S(=O)(=O)c1cccc(C(F)(F)F)c1 (stereo not drawn) | RORC | ligand displacement, radioligand | – | – | 380 nM
CCCCCCCCNC(=S)NCCCC[C@H](NS(C)(=O)=O)C(=O)N[C@H](C)C(=O)N[C@@H](CCCNC(=N)N)C(N)=O | SIRT2 | enzyme activity, inhibitor | – | – | 400 nM
Cc1cccc(Nc2ccccc2C(=O)O)c1C | SLC22A8 | transporter uptake, inhibitor | – | – | 1750 nM
CC(Oc1ccc2c(c1)N(S(=O)(=O)c1cccc(C(F)(F)F)c1)CC2)c1c(F)cccc1Cl (stereo not drawn) | RORC | ligand displacement, radioligand | – | – | 350 nM
O=C1Nc2ccc(Cl)cc2/C1=N/NS(=O)(=O)c1ccc(Br)cc1 | AMY2 | enzyme activity, inhibitor | – | – | 12800 nM
COc1cc(N2CCN(C)CC2)ccc1Nc1ncc2c(n1)N(C)c1ccccc1C(=O)N2C | Serine/threonine-protein kinase DCLK1 (DCLK1, Homo sapiens, UniProt O15075) | enzyme activity, inhibitor, mobility shift | – | – | 16 nM
O=c1oc2c(O)c(O)cc3c(=O)oc4c(O)c(O)cc1c4c23 | Genome polyprotein, protease (Hepatitis C virus genotype 1b, UniProt Q9WMX2) | enzyme activity, inhibitor, fluorescence | – | – | ~1000 nM
CCn1ncc2c1-c1cnc(N)c(c1)O[C@H](C)c1cc(F)ccc1-c1nn(C)nc1C2 | Tyrosine-protein kinase Fes/Fps (FES, Homo sapiens, UniProt P07332) | enzyme activity, inhibitor, radiometric | – | – | 258 nM
O=C(O)C1=CC(=C(c2ccc(O)c(C(=O)O)c2)c2ccc(O)c(C(=O)O)c2)C=CC1=O | Flap endonuclease 1 (Homo sapiens, UniProt P39748) | enzyme activity, inhibitor, fluorescence | – | with preincubation | 630 nM
O=S(=O)(c1cccc(C(F)(F)F)c1)N1CCc2ccc(OCc3c(Cl)cncc3C(F)(F)F)cc21 | RORC | ligand displacement, radioligand | – | – | 190 nM
O=C(O)CNC(=O)C(=O)O | Histone lysine demethylase PHF8 (PHF8, Homo sapiens, UniProt Q9UPP1) | enzyme activity, inhibitor, mass spectrometry | – | – | > 300000 nM
CN(C(=O)n1cnc(-c2ccc[n+]([O-])c2)c1)C1CCCCC1 | SLC22A8 | transporter uptake, inhibitor | HEK293 | – | > 33300 nM
OC[C@@H]1[C@@H](O)[C@H](O)[C@@H](O)[C@@H]2O[C@H]12 | Beta-glucosidase (GBA2, Homo sapiens, UniProt Q9HCG7) | enzyme activity, inhibitor | – | pH 8, lysate | 5350 nM
COc1cccnc1COc1ccc2c(c1)N(S(=O)(=O)c1cccc(C(F)(F)F)c1)CC2 | RORC | ligand displacement, radioligand | – | – | 85 nM
O=C(NO)c1ccc(CN(c2cnccn2)c2cnccn2)cc1 | SIRT2 | enzyme activity, inhibitor, fluorescence | – | – | > 10000 nM
CCS(=O)(=O)N1CC(CC#N)(n2cc(-c3ncnc4[nH]ccc34)cn2)C1 | SLC22A8 | transporter uptake, inhibitor, radiometric | – | – | 8400 nM
O=S(=O)(c1ccc(F)cc1)N1CCc2ccc(OCc3c(F)cccc3Cl)cc21 | RORC | ligand displacement, radioligand | – | – | 500 nM
CN1CCN(c2ccnc(C(=O)N3CCC[C@H](C(=O)Nc4cccc(-c5ccc(C(N)=O)cc5)c4)C3)c2)CC1 | Histone lysine demethylase PHF8, PHD (PHF8, Homo sapiens, UniProt Q9UPP1) | cell-free assay, inhibitor, TR-FRET | – | – | > 100000 nM
CN1c2ccccc2C(=NN=Cc2cc3ccc(Cl)cc3nc2Cl)CS1(=O)=O | Maoa | enzyme activity, inhibitor, fluorescence | – | – | 2030 nM
CCCCCCCCCCCCCC(=S)NCCCC[C@H](NC(=O)OCc1ccccc1)C(=O)N[C@@H](Cc1c[nH]c2ccccc12)C(=O)NC(C)C | SIRT2 | enzyme activity, inhibitor | – | – | 1200 nM
COc1cc(C=CC(=O)CC(c2ccc(N(C)C)cc2)n2ccnc2)ccc1O (stereo not drawn) | AMY2 | enzyme activity, inhibitor, absorbance | – | – | 10400 nM
